Holding throughout (type): functional
One assay relates to Escherichia coli. The experiment in a line: Minimum concentration required to inhibit Escherichia coli ATCC 25922. The gist of the method: (§1)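 Broth doubling-dilution MIC in Mueller Hinton broth against ATCC quality-control strains, incubated 24 h at 37 °C in ambient air. Poorly water-soluble compounds were dissolved in minimal DMSO. Values are in µg/mL.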
The next assay concerns Enterococcus faecalis. The assay is described as follows: Minimum concentration required to inhibit Enterococcus faecalis ATCC 29212. The gist of the method:
as §1

The subject of the next assay is Pseudomonas aeruginosa. The experiment in a line: Minimum concentration required to inhibit Pseudomonas aeruginosa ATCC 27853. The gist of the method:
as §1

Assay [1] relates to Staphylococcus aureus. The experiment in a line: Minimum concentration required to inhibit Staphylococcus aureus ATCC 25923. The gist of the method: as §1
The test system of assay [2] is Staphylococcus aureus. The experiment in a line: Tested for antibacterial activity against Staphylococcus aureus.

Take `O=C(O)CC[n+]1ccccc1`: the MIC in the assay on Escherichia coli, against Enterococcus faecalis, against Pseudomonas aeruginosa and with Staphylococcus aureus [1] was > 1000 µg/mL throughout. Also, the MLC in the assay with Escherichia coli, in the assay on Enterococcus faecalis, in the assay with Pseudomonas aeruginosa and in the assay with Staphylococcus aureus [1] was >1000 µg/mL throughout.
As for `CCCCCCCCCCCC(=O)OCC[N+](C)(C)C`, the minimal inhibitory concentration (MIC) in the assay with Escherichia coli came out at 64 µg/mL; against Enterococcus faecalis, 16 µg/mL; with Pseudomonas aeruginosa it was 250 µg/mL; in the assay with Staphylococcus aureus [1], 16 µg/mL. Further, the MLC in the assay on Escherichia coli was found to be 64 µg/mL; in the assay on Enterococcus faecalis, 64 µg/mL; with Pseudomonas aeruginosa, 250 µg/mL; with Staphylococcus aureus [1] it was 16 µg/mL.
Turning to `CCCCCCCCCCCCCCCCOC(=O)CC[n+]1ccccc1`, the minimum inhibitory concentration (MIC) in the assay with Escherichia coli was > 1000 µg/mL; with Enterococcus faecalis, 250 µg/mL; in the assay with Pseudomonas aeruginosa, > 1000 µg/mL; against Staphylococcus aureus [1] it was 250 µg/mL. Further, the MLC was >1000 µg/mL in the assay with Escherichia coli, 500 µg/mL with Enterococcus faecalis, >1000 µg/mL in the assay on Pseudomonas aeruginosa and 250 µg/mL with Staphylococcus aureus [1]. For the same compound, in the assay with Staphylococcus aureus [2], the “Log 1/MIC” value stood at 0.42.
Regarding `CCOC(=O)C[n+]1ccccc1`, the minimum inhibitory concentration (MIC) in the assay on Escherichia coli, in the assay with Enterococcus faecalis, against Pseudomonas aeruginosa and with Staphylococcus aureus [1] was > 12800 µg/mL throughout. Besides, the MLC in the assay with Escherichia coli, in the assay with Enterococcus faecalis, in the assay with Pseudomonas aeruginosa and in the assay with Staphylococcus aureus [1] was >12800 µg/mL throughout.
As to `CCCCCCCCCCCC(=O)OCC[N+](CC)(CC)CC.CCCCCCCCCCCCCCCC(=O)OCC[N+](CC)(CC)CC.[Br-].[Br-]`, the MIC was 500 µg/mL in the assay with Escherichia coli, 32 µg/mL in the assay on Enterococcus faecalis, > 2000 µg/mL in the assay on Pseudomonas aeruginosa and 8 µg/mL with Staphylococcus aureus [1]. Moreover, the MLC with Escherichia coli was 500 µg/mL; with Enterococcus faecalis, 125 µg/mL; in the assay with Pseudomonas aeruginosa, >2000 µg/mL; in the assay with Staphylococcus aureus [1], 16 µg/mL.
`CCCCCCCCCCCCCCCCCCNC(=O)C[n+]1ccccc1.CCCCCCCCCCCCNC(=O)C[n+]1ccccc1.[Cl-].[Cl-]`: the MIC in the assay on Escherichia coli stood at 125 µg/mL; in the assay on Enterococcus faecalis, 8 µg/mL; in the assay with Pseudomonas aeruginosa it was 500 µg/mL; against Staphylococcus aureus [1], 8 µg/mL. In addition, the MLC in the assay on Escherichia coli was 125 µg/mL; in the assay with Enterococcus faecalis, 16 µg/mL; in the assay on Pseudomonas aeruginosa, 500 µg/mL; in the assay on Staphylococcus aureus [1], 32 µg/mL.
With `CCCCCCCCCCCC(=O)OCC[N+](CC)(CC)CC.CCCCCCCCCCCC(=O)OCC[n+]1ccccc1.[Br-].[Br-]`, the MIC in the assay on Escherichia coli was determined as 125 µg/mL; against Enterococcus faecalis, 64 µg/mL; against Pseudomonas aeruginosa it was 1000 µg/mL; with Staphylococcus aureus [1], 32 µg/mL. Also, the MLC in the assay with Escherichia coli worked out at 250 µg/mL; in the assay on Enterococcus faecalis it was 64 µg/mL; with Pseudomonas aeruginosa, 1000 µg/mL; in the assay on Staphylococcus aureus [1], 125 µg/mL.
As for `C[N+](C)(C)CCO` [CHOLINE], the minimum inhibitory concentration (MIC) against Escherichia coli, with Enterococcus faecalis, in the assay with Pseudomonas aeruginosa and with Staphylococcus aureus [1] was > 2000 µg/mL in each case. The MLC in the assay with Escherichia coli, in the assay with Enterococcus faecalis, in the assay with Pseudomonas aeruginosa and in the assay with Staphylococcus aureus [1] was >2000 µg/mL throughout.
Regarding `CC[N+](CC)(CC)CCO.[Br-]`, the MIC with Escherichia coli, against Enterococcus faecalis, in the assay with Pseudomonas aeruginosa and in the assay with Staphylococcus aureus [1] was > 1000 µg/mL in each case. The MLC in the assay with Escherichia coli, in the assay with Enterococcus faecalis, in the assay with Pseudomonas aeruginosa and in the assay with Staphylococcus aureus [1] was >1000 µg/mL in each case.
As to `CCCCCCCCCCCC(=O)OCC[N+](CCCC)(CCCC)CCCC.CCCCCCCCCCCCCCCC(=O)OCC[N+](CCCC)(CCCC)CCCC.[Br-].[Br-]`, the MIC amounted to 250 µg/mL against Escherichia coli, 16 µg/mL in the assay with Enterococcus faecalis and 4 µg/mL against Staphylococcus aureus [1]. Further, the MLC is 500 µg/mL with Escherichia coli, 16 µg/mL in the assay on Enterococcus faecalis, >2000 µg/mL with Pseudomonas aeruginosa and 32 µg/mL in the assay with Staphylococcus aureus [1].
Consider `O=C(O)C[n+]1ccccc1`, for which the MIC against Escherichia coli was found to be 12800 µg/mL; with Enterococcus faecalis it was 12800 µg/mL; against Pseudomonas aeruginosa it was 12800 µg/mL; with Staphylococcus aureus [1], 6400 µg/mL. Further, the MLC in the assay with Escherichia coli, with Enterococcus faecalis, in the assay on Pseudomonas aeruginosa and in the assay with Staphylococcus aureus [1] was 12800 µg/mL each time.
Consider `CC(=O)OC[n+]1ccccc1.[Cl-]`, for which the minimum inhibitory concentration (MIC) in the assay with Escherichia coli was 3200 µg/mL; with Enterococcus faecalis, 320 µg/mL; with Pseudomonas aeruginosa it was 3200 µg/mL; in the assay on Staphylococcus aureus [1], 3200 µg/mL. For the same compound, the MLC with Escherichia coli, in the assay on Enterococcus faecalis, in the assay with Pseudomonas aeruginosa and in the assay with Staphylococcus aureus [1] was 3200 µg/mL throughout.
In the case of `CCOC(=O)C(C)[n+]1ccccc1` (stereo not drawn), the MIC against Escherichia coli, in the assay with Enterococcus faecalis, against Pseudomonas aeruginosa and with Staphylococcus aureus [1] was > 12800 µg/mL throughout. The MLC with Escherichia coli, in the assay with Enterococcus faecalis, in the assay with Pseudomonas aeruginosa and in the assay with Staphylococcus aureus [1] was >12800 µg/mL each time.
Take `OCCC[n+]1ccccc1`: the minimal inhibitory concentration (MIC) in the assay on Escherichia coli, in the assay with Enterococcus faecalis, against Pseudomonas aeruginosa and in the assay on Staphylococcus aureus [1] was > 2000 µg/mL in each case. Besides, the MLC in the assay with Escherichia coli, in the assay on Enterococcus faecalis, with Pseudomonas aeruginosa and with Staphylococcus aureus [1] was >2000 µg/mL each time.
For the compound `CCCCCCCCCCCC(=O)OCC[N+](CC)(CC)CC.CCCCCCCCCCCC(=O)OCC[N+](CCCC)(CCCC)CCCC.CCCCCCCCCCCC(=O)OCC[n+]1ccccc1.CCCCCCCCCCCCNC(=O)C[n+]1ccccc1.[Br-].[Br-].[Br-].[Br-]`, the MIC worked out at 125 µg/mL in the assay on Escherichia coli, 32 µg/mL with Enterococcus faecalis, 500 µg/mL with Pseudomonas aeruginosa and 16 µg/mL against Staphylococcus aureus [1]. For the same compound, the MLC with Escherichia coli is 250 µg/mL; with Enterococcus faecalis it was 32 µg/mL; with Pseudomonas aeruginosa, 1000 µg/mL; in the assay on Staphylococcus aureus [1], 250 µg/mL.
As to `CCCCCCCCCCCC(=O)OCC[n+]1ccccc1.CCCCCCCCCCCCCCCC(=O)OCC[n+]1ccccc1.CCCCCCCCCCCCCCCCCC(=O)OCC[n+]1ccccc1.[Br-].[Br-].[Br-]`, the MIC is 125 µg/mL against Escherichia coli, 32 µg/mL in the assay on Enterococcus faecalis, > 2000 µg/mL with Pseudomonas aeruginosa and 8 µg/mL in the assay with Staphylococcus aureus [1]. The MLC was 250 µg/mL with Escherichia coli, 32 µg/mL with Enterococcus faecalis, >2000 µg/mL with Pseudomonas aeruginosa and 16 µg/mL in the assay with Staphylococcus aureus [1].

The MIC is the lowest concentration that inhibits growth of the organism. Low readings indicate greater potency, high ones weaker potency.

These data come from ChEMBL document CHEMBL1145092, “Soft antimicrobial agents: synthesis and activity of labile environmentally friendly long chain quaternary ammonium compounds” (J Med Chem, 2003).
